# Measurements from ChEMBL document CHEMBL1123815, “Heteroarotinoids. Synthesis, characterization, and biological activity in terms of an assessment of these systems to inhibit the induction of ornithine decarboxylase activity and to induce terminal differentiation of HL-60 cells” (J Med Chem, 1987).
# Legend:
# Type in all cases: functional
# [1] = molecular target: T1, Ornithine decarboxylase (Mus musculus) (UniProt P00860); assay: Inhibition of TPA induced ODC(Ornithine decarboxylase) activity in mice epidermis at 34 nmol in the presence of TPA
# T1 sequence (whole entry): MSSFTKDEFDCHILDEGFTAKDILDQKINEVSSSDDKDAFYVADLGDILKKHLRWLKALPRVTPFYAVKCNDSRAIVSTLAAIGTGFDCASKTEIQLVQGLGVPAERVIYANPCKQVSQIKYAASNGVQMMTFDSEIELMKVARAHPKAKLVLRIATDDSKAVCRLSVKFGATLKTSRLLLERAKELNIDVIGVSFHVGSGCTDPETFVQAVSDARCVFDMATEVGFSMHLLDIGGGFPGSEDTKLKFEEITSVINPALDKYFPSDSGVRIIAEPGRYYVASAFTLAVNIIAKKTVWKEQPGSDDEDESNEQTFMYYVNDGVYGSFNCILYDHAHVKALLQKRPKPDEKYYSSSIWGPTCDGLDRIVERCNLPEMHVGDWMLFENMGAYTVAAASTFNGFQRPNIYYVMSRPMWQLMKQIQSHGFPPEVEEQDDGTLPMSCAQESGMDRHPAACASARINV
# Method in brief: (§1)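 Mouse epidermis in vivo: retinoid applied to shaved back 1 h before topical 10 nmol TPA. Mice killed 5 h after TPA. Epidermis separated, homogenized and centrifuged at 30000 g. Soluble ODC activity measured as nmol CO2 released per 30 or 60 min per mg protein. Values are mean ± SE of three groups of three mice. Percent inhibition = (acetone+TPA ODC − retinoid ODC)/(acetone+TPA ODC) × 100.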
# [2] = molecular target: T1, Ornithine decarboxylase (Mus musculus); assay: Inhibition of TPA induced ODC(Ornithine decarboxylase) activity in mice epidermis at 34 nmol in the presence of TPA compared to control value; method in brief: as §1
# [3] = molecular target: T1, Ornithine decarboxylase (Mus musculus); assay: Inhibition of TPA induced ODC(Ornithine decarboxylase) activity in mice epidermis at 0 nmol in the presence of acetone+TPA; method in brief: as §1
# [4] = molecular target: T1, Ornithine decarboxylase (Mus musculus); assay: Inhibition of TPA induced ODC(Ornithine decarboxylase) activity in mice epidermis at 34 nmol in the presence of trans-retinoic acid + TPA; method in brief: as §1
# [5] = molecular target: T1, Ornithine decarboxylase (Mus musculus); assay: Inhibition of TPA induced ODC(Ornithine decarboxylase) activity in mice epidermis at 34 nmol in the presence of trans-retinoic acid + TPA compared to control value; method in brief: as §1
# [6] = molecular target: T1, Ornithine decarboxylase (Mus musculus); assay: Inhibition of TPA induced ODC(Ornithine decarboxylase) activity in mice epidermis at 17 nmol in the presence of 13-cis-retinoic acid + TPA; method in brief: as §1
# [7] = molecular target: T1, Ornithine decarboxylase (Mus musculus); assay: Inhibition of TPA induced ODC(Ornithine decarboxylase) activity in mice epidermis at 17 nmol in the presence of TPA; method in brief: as §1
# [8] = molecular target: T1, Ornithine decarboxylase (Mus musculus); assay: Inhibition of TPA induced ODC(Ornithine decarboxylase) activity in mice epidermis at 0 nmol in the presence of acetone; method in brief: as §1
# [9] = molecular target: T1, Ornithine decarboxylase (Mus musculus); assay: Inhibition of TPA induced ODC(Ornithine decarboxylase) activity in mice epidermis at 0 nmol in the presence of acetone + TPA; method in brief: as §1
# [10] = molecular target: T1, Ornithine decarboxylase (Mus musculus); assay: Inhibition of TPA induced ODC(Ornithine decarboxylase) activity in mice epidermis at 17 nmol in the presence of 13-cis-retinoic acid + TPA compared to control value; method in brief: as §1
# [11] = molecular target: T1, Ornithine decarboxylase (Mus musculus); assay: Inhibition of TPA induced ODC(Ornithine decarboxylase) activity in mice epidermis at 17 nmol in the presence of TPA compared to control value; method in brief: as §1
# [12] = molecular target: T1, Ornithine decarboxylase (Mus musculus); assay: Inhibition of TPA induced ODC(Ornithine decarboxylase) activity in mice epidermis at 0 nmol in the presence of acetone+ TPA; method in brief: as §1
smiles,measurement,setting,value
CC(/C=C/C=C(\C)c1ccc2c(c1)C(C)(C)CCS2)=C\C(=O)OCCN1C(=O)c2ccccc2C1=O,ODC activity ((nM of CO2) hr-1 (mg of protein)-1),[1],0.97
same,inhibition,[2],42%
C/C(=C\c1ccc(CO)cc1)c1ccc2c(c1)C(C)(C)CCO2,ODC activity,[3],5.3
same,ODC activity ((nM of CO2) hr-1 (mg of protein)-1),[1],1.7
same,ODC activity,[4],1
same,inhibition,[2],68%
same,inhibition,[5],81%
CC(/C=C/C=C(\C)c1ccc2c(c1)C(C)(C)CCS2)=C\C(=O)O,ODC activity ((nM of CO2) 30min-1 (mg of protein)-1),[6],0.1
same,ODC activity ((nM of CO2) 30min-1 (mg of protein)-1),[7],0.1
same,ODC activity ((nM of CO2) 30min-1 (mg of protein)-1),[8],0
same,ODC activity ((nM of CO2) 30min-1 (mg of protein)-1),[9],0.9
same,inhibition,[10],89%
same,inhibition,[11],89%
COC(=O)c1ccc(/C=C(\C)c2ccc3c(c2)C(C)(C)CCO3)cc1,ODC activity ((nM of CO2) hr-1 (mg of protein)-1),[6],0.14
same,ODC activity ((nM of CO2) hr-1 (mg of protein)-1),[1],0.95
same,ODC activity ((nM of CO2) hr-1 (mg of protein)-1),[12],1.67
same,inhibition,[10],92%
same,inhibition,[2],43%
CC(/C=C/C=C(\C)c1ccc2c(c1)C(C)(C)CCO2)=C\C(=O)O,ODC activity ((nM of CO2) hr-1 (mg of protein)-1),[1],1.4
same,inhibition,[2],74%
CCOC(=O)/C=C(C)/C=C/C=C(\C)c1ccc2c(c1)C(C)(C)CCS2,ODC activity ((nM of CO2) 30min-1 (mg of protein)-1),[7],0
same,ODC activity ((nM of CO2) 30min-1 (mg of protein)-1),[8],0
same,inhibition,[11],100%
COC(=O)c1ccc(/C=C(\C)c2ccc3c(c2)C(C)(C)CO3)cc1,ODC activity ((nM of CO2) hr-1 (mg of protein)-1),[1],1.5
same,inhibition,[2],72%
C/C(=C\c1ccc(C=O)cc1)c1ccc2c(c1)C(C)(C)CCO2,ODC activity ((nM of CO2) hr-1 (mg of protein)-1),[1],3.5
same,inhibition,[2],34%
C/C(=C\c1ccc(C#N)cc1)c1ccc2c(c1)C(C)(C)CCO2,ODC activity ((nM of CO2) hr-1 (mg of protein)-1),[1],1.77
same,inhibition,[2],0%
